The target in data set [1] is T1, Melatonin receptor type 1A (Homo sapiens, UniProt P48039). Put plainly: Displacement of 2-[125I]-iodomelatonin from human melatonin receptor-1 transfected in CHO cell membranes after 120 mins.
For data set [2], the target named is T2, Melatonin receptor type 1B (Homo sapiens, UniProt P49286).
T2 sequence (P49286 whole entry): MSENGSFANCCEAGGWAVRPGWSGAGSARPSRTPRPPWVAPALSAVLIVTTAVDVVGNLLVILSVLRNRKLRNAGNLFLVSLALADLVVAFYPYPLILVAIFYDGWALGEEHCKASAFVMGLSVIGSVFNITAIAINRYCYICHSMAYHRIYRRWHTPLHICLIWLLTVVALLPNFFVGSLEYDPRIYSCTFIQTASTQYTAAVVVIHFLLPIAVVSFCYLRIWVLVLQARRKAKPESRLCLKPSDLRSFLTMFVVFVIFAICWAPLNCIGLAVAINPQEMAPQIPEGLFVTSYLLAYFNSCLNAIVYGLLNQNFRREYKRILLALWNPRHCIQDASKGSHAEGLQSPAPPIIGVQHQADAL
Put plainly: Displacement of 2-[125I]-iodomelatonin from human melatonin receptor-2 transfected in CHO cell membranes after 120 mins.

A further data set is filed under the species Homo sapiens. Put plainly: Selectivity ratio of Ki for human melatonin receptor-1 to Ki for human melatonin receptor-2.
In data set [3] the target is T1, Melatonin receptor type 1A. Put plainly: Agonist activity at human melatonin receptor-1 transfected in CHO cell membranes after 1 hr by GTPgammaS binding assay. The format is functional.
The target of data set [4] is T1, Melatonin receptor type 1A. Put plainly: Agonist activity at human melatonin receptor-1 transfected in CHO cell membranes after 1 hr by GTPgammaS binding assay relative to melatonin. The format is functional. In outline: (§1)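 CHO membranes (20 µg/mL) stably expressing human MT1 or MT2 in 20 mM HEPES pH 7.4, 100 mM NaCl, 3 µM GDP, 3 mM MgCl2, 20 µg/mL saponin. Incubated with 0.2 nM [35S]GTPγS for 1 h at rt, then filtered. Non-specific binding defined with 10 µM GTPγS. Seven concentrations in duplicate; EC50 and Emax fitted.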

In data set [5] the target is T2, Melatonin receptor type 1B. Put plainly: Agonist activity at human melatonin receptor-2 transfected in CHO cell membranes after 1 hr by GTPgammaS binding assay. Type of data set: functional.
Data set [6] addresses T3, Melatonin receptor type 1B (Homo sapiens) (UniProt P49286).
T3 sequence (whole entry): T2 sequence (P49286 whole entry)
Put plainly: Agonist activity at human melatonin receptor-2 transfected in CHO cell membranes after 1 hr by GTPgammaS binding assay relative to melatonin. The format is functional. In outline: as §1

Data set [7] in a line: Thermodynamic solubility in buffer at pH 5.5 after 24 hrs by UV spectra analysis. Conditions: read-out: Therm_solubility. The format is physicochemical.
Data set [8] is described as follows: Thermodynamic solubility in phosphate buffer at pH 7.4 after 24 hrs by UV spectra analysis. The format is physicochemical. The following applies: read-out: Therm_solubility. In short, it runs like this:
(§2)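 Thermodynamic solubility: about 1 mg of solid was saturated in 200 µL buffer and stirred 24 h at rt at 320 rpm, then centrifuged. Supernatant was diluted with buffer-MeCN 80:20 and read by UV at its absorbance maximum. Values were quantified against a calibration line from a 10 mM DMSO stock, checked with a quality-control standard. Runs were in triplicate. The buffers were pH 7.4 phosphate 45 mM and NH4Cl for the basic pH.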

Data set [9] in a line: Thermodynamic solubility in NH4Cl buffer at pH 9.3 after 24 hrs by UV spectra analysis. The format is physicochemical. Conditions: read-out: Therm_solubility. In short, it runs like this:
as §2

The nature of data set [10]: Induction of primary neuronal stem cell differentiation derived from subgranular zone of dentate gyrus of Wistar rat hippocampus assessed as upregulation of TuJ1 expression at 10 uM incubated for 7 days followed by 48 hrs incubation in presence of serum and absence of EGF by DAPI staining-based fluorescence microscopic analysis. Type of data set: functional. The following applies: Primary neuron. In outline:
(§3)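 Neurospheres came from the SGZ of the dentate gyrus of adult male Wistar rats (8-12 weeks). They were grown in DMEM/F12 with 10 ng/mL EGF, 10 ng/mL FGF and B27. After 3 days, cultures were treated with compounds for 7 days. They were then plated on poly-L-lysine coverslips for 48 h with serum and without growth factors. Cells were immunostained for TuJ1 and MAP-2 with DAPI nuclei. Positive cells were counted by fluorescence microscopy in five NS per condition over three independent experiments. Untreated cultures gave basal values.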

Data set [11] in a line: Induction of primary neuronal stem cell maturation derived from subgranular zone of dentate gyrus of Wistar rat hippocampus assessed as upregulation of MAP-2 expression at 10 uM incubated for 7 days by DAPI staining-based fluorescence microscopic analysis. The format is functional. The following applies: Primary neuron. In outline:
as §3

A short description of data set [12]: Induction of primary neuronal stem cell differentiation derived from subgranular zone of dentate gyrus of Wistar rat hippocampus assessed as upregulation of TuJ1 expression at 10 uM incubated for 7 days followed by 48 hrs incubation in presence of serum and absence of EGF by DAPI staining-based fluorescence microscopic analysis in presence of melatonin receptor antagonist luzindole. The format is functional. The following applies: Primary neuron. In short, it runs like this: as §3

The nature of data set [13]: Induction of primary neuronal stem cell maturation derived from subgranular zone of dentate gyrus of Wistar rat hippocampus assessed as upregulation of MAP-2 expression at 10 uM incubated for 7 days by DAPI staining-based fluorescence microscopic analysis in presence of melatonin receptor antagonist luzindole. Type of data set: functional, tissue-based. The following applies: Primary neuron. In short, it runs like this:
as §3

A short description of data set [14]: Permeability of the compound at 100 ug/ml after 240 mins by PAMPA. The format is physicochemical. Conditions: 4 h. In outline:
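For PAMPA-BBB, the filter was coated with porcine brain lipid in dodecane (20 mg/mL). Donor compound was 100 µg/mL in PBS:ethanol 70:30, pH 7.4, and the acceptor held PBS:ethanol 70:30. Plates were incubated 240 min at 25 °C. Acceptor concentration was read by UV-Vis at five wavelengths in four wells, over at least three runs. Eleven quality-control standards were included.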

Data set [15] has as its target T2, Melatonin receptor type 1B. Put plainly: Agonist activity at human recombinant melatonin receptor-2 expressed in CHO cells assessed as decrease of cAMP level after 10 mins by HTRF assay. The format is functional, cell-based. In short, it runs like this: (§4)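 Functional agonist profiling was done by CEREP on cells expressing human recombinant MT receptors. MT1 was read by cellular dielectric spectroscopy and MT2 by homogeneous time-resolved fluorescence. The protocols are those on the company website.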

Data set [16] has as its target T3, Melatonin receptor type 1B (Homo sapiens). Put plainly: Agonist activity at human recombinant melatonin receptor-2 expressed in CHO cells assessed as decrease of cAMP level after 10 mins by HTRF assay relative to melatonin. The format is functional, cell-based.
In data set [17] the target is T1, Melatonin receptor type 1A. Put plainly: Agonist activity at human recombinant melatonin receptor-1 expressed in CHO cells assessed as effect on impedance by cellular dielectric spectroscopy. The format is cell-based. In outline: as §4
Data set [18] deals with T1, Melatonin receptor type 1A. Put plainly: Agonist activity at human recombinant melatonin receptor-1 expressed in CHO cells assessed as effect on impedance by cellular dielectric spectroscopy relative to melatonin. The format is cell-based.

Molecules are shown by their SMILES. Converted amounts (≈) assume the structure as drawn. The source made the active and inactive calls. No cut-off for these calls is given here.

T1 sequence (P48039 whole entry): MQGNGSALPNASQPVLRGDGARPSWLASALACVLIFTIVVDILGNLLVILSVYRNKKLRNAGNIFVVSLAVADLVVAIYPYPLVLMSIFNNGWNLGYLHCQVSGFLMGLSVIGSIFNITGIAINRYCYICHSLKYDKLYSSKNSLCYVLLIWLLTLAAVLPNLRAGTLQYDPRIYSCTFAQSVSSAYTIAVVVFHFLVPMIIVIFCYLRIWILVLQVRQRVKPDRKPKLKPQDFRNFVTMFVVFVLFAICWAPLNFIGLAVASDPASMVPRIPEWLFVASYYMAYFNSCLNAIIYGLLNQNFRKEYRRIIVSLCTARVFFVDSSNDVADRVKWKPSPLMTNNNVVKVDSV

Regarding `COc1ccc2[nH]cc(CCc3n[nH]c(=O)o3)c2c1`, the Ki was found to be 35 nM in [1] and 4 nM in data set [2]. For the same compound, the Ratio Ki in the data set filed under Homo sapiens was determined as 10. Also, the EC50 was found to be 326 nM in data set [3], 29 nM in data set [5], 5.5 nM in data set [15] and 48 nM in [17]. In addition, the Emax in [4] was 26%; in [6], 30%; in [16] it was 97%; in [18], 100%. The values for the solubility thermodynamic at 24 h in [7], in [8] and in data set [9] were 1410 µM (≈ 365 µg/mL), 2100 µM (≈ 544 µg/mL) and 7920 µM (≈ 2050 µg/mL), respectively. Also, the result in data set [10] and in data set [11] was Active. Also, the outcome in data set [12] and in [13] was inactive. Moreover, the permeability result in data set [14] is “permeable”.

For the origin of these results see ChEMBL document CHEMBL3580567 (J Med Chem, 2015).
